Assay outcomes as filed in PubChem.
Shown are actives, neighbours in structure and some others; about 1.4% of the full set was active somewhere.
DDE Tn7 FP inh = inhibitors of Tn7 peptide binding to human fibrin DD(E); inhibition, % at 8.3 µM; P02675; FP displacement of FITC-Tn7 peptide from fibrin DD(E); 0% = median of compound wells per plate; actives 0.13% (n = 370,000);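 active = inhibition above the mean of compounds falling within the control limits plus 3 SD of them, cut at about 14% in these data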;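 note: 0% = plate median of compound wells and 100% = 10 µM Aha-Tn7 peptide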
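System: human fibrin DD(E); quantity: Fibrin-DD(E) at 2 µM final; also added: fluorescent Tn7 probe at 0.1 µM; compound dosing: single nominal test concentration of 8.3 µM per compound; schedule: 10 min preincubation, 3 h with tracer, room temperature; detection: fluorescence polarization of the labelled Tn7 tracer; repeats: one replicate per compound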
Cardio protect = myocardial damage modulation in H9c2 cells. protection from H2O2 cell death, % at 20 µM. AID 588492. H9c2 cardiomyocytes, H2O2 injury protection, ATPLite, 2 h. actives 0.63% (n = 360,000);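 active = compounds giving at least 50% protection of heart cells from peroxide-induced death in the single-dose screen, raw or plate-pattern-corrected value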;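 note: 0% = DMSO wells with peroxide and 100% = DMSO wells without peroxide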
H9c2 TAG inh = inhibitors of triacylglycerol accumulation; inhibition, % at 12.5 µM; H9c2 cells, Nile Red lipid (TAG) fluorescence; cells loaded with 200 µM oleic acid; AID 651582; actives 0.66% (n = 230,000);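 active = pattern-corrected inhibition of lipid staining of at least 50% with the nuclear-stain viability signal not falling by more than 50%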;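 note: 0% = DMSO wells and 100% = triacsin C control wells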
DDE Tn6 FP inh = disrupts Tn6 cyclic peptide binding to fibrin D-Dimer-E complex | inhibition, % at 8.3 µM | AID 720509 | P02675 | Fibrin DD(E) TRITC-Tn6 fluorescence polarization displacement | actives 0.21% (n = 370,000);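 active = inhibition above a per-campaign cutoff: mean of compounds within control limits plus 3 SD, cut at about 15% in these data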;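 note: 0% = median of all compound wells on the plate and 100% = blocking peptide control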
MT1-MMP act inh = blocks activation of human MT1-MMP; P50281; HT1080 RFP-PRO-GFP cells, GFP/RFP ratio fluorescence, overnight; percent of plate control window, DMSO zero; GFP/RFP ratio change, % at 20 µM; actives 0.061% (n = 360,000);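 active = GFP/RFP ratio change of at least 30% with cell ATP level not reduced by more than half and red fluorescence within 50% of control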
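Assay system: RFP-PRO-GFP reporter HT1080 cells; read-out basis: GFP/RFP fluorescence ratio; benchmarks: DMSO wells and RFP-L50D-GFP cells; doses: 20 µM single dose, 1% DMSO; schedule: overnight cell settling, then overnight compound exposure, 37 °C, 5% CO2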
DAGLB inhibitor = diacylglycerol lipase beta (human) inhibition; Q8NCG7; HEK293T DAGLB membrane lysate, EnzChek fluorogenic substrate; inhibition, % at 5.17 µM; actives 0.059% (n = 340,000); AID 504411; in the data active = inhibition above about 34%;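 note: 0% = enzyme with vehicle and 100% = wells lacking enzyme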
Target sequence (Q8NCG7 whole entry, looked up): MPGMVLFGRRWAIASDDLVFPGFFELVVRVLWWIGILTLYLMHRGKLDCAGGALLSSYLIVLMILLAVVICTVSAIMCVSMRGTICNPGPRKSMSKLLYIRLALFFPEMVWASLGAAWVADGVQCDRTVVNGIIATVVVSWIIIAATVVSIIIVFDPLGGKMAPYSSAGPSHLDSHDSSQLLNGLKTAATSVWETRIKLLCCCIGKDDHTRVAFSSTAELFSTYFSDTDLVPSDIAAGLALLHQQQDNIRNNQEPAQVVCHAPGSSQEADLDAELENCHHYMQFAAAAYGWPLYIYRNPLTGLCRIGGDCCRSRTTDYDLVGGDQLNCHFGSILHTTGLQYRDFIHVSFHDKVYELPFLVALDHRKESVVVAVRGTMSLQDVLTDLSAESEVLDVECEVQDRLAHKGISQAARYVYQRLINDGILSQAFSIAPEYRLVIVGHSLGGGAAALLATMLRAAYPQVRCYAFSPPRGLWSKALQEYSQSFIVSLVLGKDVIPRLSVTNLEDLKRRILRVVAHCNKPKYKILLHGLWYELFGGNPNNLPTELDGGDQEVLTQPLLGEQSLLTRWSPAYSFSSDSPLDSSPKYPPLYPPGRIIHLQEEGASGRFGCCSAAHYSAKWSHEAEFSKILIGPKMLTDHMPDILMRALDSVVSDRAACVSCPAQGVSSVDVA
Starred values were filed as active, the others as inactive; nt = not tested or not shown.

SMILES	DDE Tn7 FP inh	Cardio protect	H9c2 TAG inh	DDE Tn6 FP inh	MT1-MMP act inh	DAGLB inhibitor
C#CCN(C[C@@H]1[C@@H](OC(=O)NCc2ccccc2F)[C@@H](OC(=O)NCc2ccccc2F)Cn2c(=O)ccc(=O)n21)S(=O)(=O)c1ccc(C)cc1	8	-4	69*	2	-11	12
CC1(C)CC(=O)c2c(oc3cc(O)c(O)cc23)C1	-4	90*	nt	-2	-3	5
Cn1c(=O)n(CCc2ccccc2)c(=O)c2c1nc1n2CCN1Cc1ccco1	7	98*	10	5	2	-2
COc1cc(CNC(=O)Nc2nc(C(N)c3ccccc3)cs2)cc(OC)c1OC (centres undefined)	4	-3	23	-4	-3	nt
CCOc1cc2[nH]c(=S)n(CCc3ccc(OC)c(OC)c3)c(=O)c2cc1OCC	-2	-8	nt	-9	nt	-1
CCc1c(C)nc(Nc2nc(C)c3ccc(OC)cc3n2)[nH]c1=O	6	66*	nt	2	11	0
CCCCn1c(N)c(Br)c(=O)[nH]c1=O	1	55*	7	-1	1	2
COC(=O)c1cc2ccc(OC)cc2c2cc(OC)c(OC)cc12	1	55*	48	4	1	0
O=C(C[C@H]1C[C@H](C(=O)N2CCCCC2)[C@@]2(CCc3ccccc3)c3[nH]c4cc(-c5ccco5)ccc4c3CCN2C1=O)NCc1cccc(C(F)(F)F)c1	4	-11	58*	0	-10	4
COc1ccc(S(=O)(=O)N2CCOCC2)cc1NC(=O)c1cccc2c(=O)c(C)c(-c3ccccc3)oc12	-2	71*	nt	-1	-5	-1
COc1cc(/C=N/NC(=O)c2cccnc2)ccc1OS(=O)(=O)c1cc(C)ccc1C	-4	62*	-1	-11	-1	-1
CCn1c(COc2ccc(Cl)cc2)nnc1SCC(=O)Nc1ccccc1-c1ccccc1	-6	nt	nt	-2	nt	nt
COC(=O)[C@]12CCCCC=C1N(Cc1ccc(OC)cc1)C(=O)[C@@H]2CC(=O)NCc1cccs1	2	nt	nt	3	nt	nt
C[C@H](CO)N1C[C@H](C)[C@@H](CN(C)CC2CCOCC2)Oc2cc(C#Cc3ccccc3F)ccc2S1(=O)=O	-5	25	27	-2	-7	-8
CCOC(=O)N[C@H](C(=O)N1CCC[C@H]1C(=O)NCCc1ccccc1Cl)c1ccccc1	5	nt	nt	-7	nt	nt
O=C(CCS(=O)(=O)c1cc2c(cc1Br)CCN2C(=O)C1CC1)N1CCN(c2ccccn2)CC1	-3	nt	nt	3	nt	nt
COC(=O)C1=C(C)N(Cc2cccc(C(F)(F)F)c2)C(=NCC2CC2)NC1c1ccccc1 (centres undefined)	-1	nt	nt	5	nt	nt
Cc1cccc(N2C(=O)c3cccc4c(N)ccc(c34)C2=O)c1	11	7	nt	9	-167	-193
Cn1c(=O)[nH]c(=O)c2c1nc(Br)n2CC(O)COc1ccc(Cl)cc1 (centres undefined)	-1	92*	3	2	-1	2
COCCCNC(=O)c1c(N)n(/N=C/c2ccccn2)c2nc3ccccc3nc12	-5	35	33	-2	-2	0
CN(C)S(=O)(=O)n1cc(/C=C(\NC(=O)c2ccccc2F)C(=O)NCCN2CCOCC2)c2ccccc21	3	75*	4	-9	1	-1
Fc1cccc(-n2cc(-c3ccccc3)c3c(=S)nc[nH]c32)c1	6	64*	nt	-1	-10	-2
Cn1c(=O)c2c(nc(Oc3ccccc3Br)n2C)n(C)c1=O	1	-2	nt	5	-5	0
CCOc1cccc(-c2nnc(SCC(=O)Nc3ccc4c(c3)OCO4)n2N)c1	9	nt	nt	2	nt	nt
CCc1c(C)nc2ncnn2c1NCc1cccs1	-4	-11	nt	-2	-3	-4
SMILES	DDE Tn7 FP inh	Cardio protect	H9c2 TAG inh	DDE Tn6 FP inh	MT1-MMP act inh	DAGLB inhibitor
Cc1cc(NC(=O)COC(=O)COc2ccc3c4c(c(=O)oc3c2)CCC4)no1	-5	53*	10	-6	3	-1
CCCCCCC(=O)Nc1nc(C)c(-c2csc(Nc3cc(OC)ccc3OC)n2)s1	-4	-12	43	-11	5	3
CN(C)Cc1cc(C(C)(C)C)cc(C(C)(C)C)c1O	-1	-4	10	7	2	-1
COc1ccc(OC)c(NC(=S)N2CCN(Cc3ccccc3)CC2)c1	-2	0	nt	2	2	-3
Oc1ccc2oc3c(c2c1C=NCc1ccncc1)CCCC3	7	67*	-3	5	-17	7
COC(=O)[C@]12C[C@H](CC(=O)NCCCCc3ccccc3)C(=O)N(Cc3ccco3)C1=C[C@H](C(C)C)O[C@@H]2C1CC1	4	nt	nt	8	nt	nt
CN1C(=O)c2cc(NC(=O)Nc3ccccc3F)ccc2OC[C@H]2O[C@@H](CC(=O)NCc3ccc(-c4ccccc4)cc3)CC[C@@H]21	-5	nt	nt	-1	nt	nt
COC(=O)C1=C(C)N(Cc2ccccc2)C(=NCc2ccccc2)N[C@H]1c1cccc(F)c1	12	-14	92*	4	-3	2
CNc1ccccc1C(C)(C)c1cc(-c2cc(C)cc(C)c2)no1	-3	-16	nt	-2	-3	-11
CN(C)S(=O)(=O)n1cc(/C=C(\NC(=O)c2ccccc2)C(=O)NCCN2CCOCC2)c2ccccc21	3	7	nt	-4	-2	1
C=CCOC(=O)N[C@H](c1cccc(OC)c1)[C@H](C)/C=C/CC(=O)OC	5	nt	nt	-4	nt	nt
Cc1ccc(-c2nn3c(C)nnc3s2)cc1NC(=O)COc1ccc(Cl)cc1	2	50*	13	-5	0	1
COC(=O)c1cc(=O)nc2sccn12	-2	-6	-8	9	4	0
Cc1cccc(NC(=O)Nc2ccccc2C(=O)N2CCCC2)c1	0	nt	nt	-11	nt	nt
CC(OC(=O)Cn1[nH]c(=O)c2ccccc2c1=O)C(=O)Nc1ccccc1[N+](=O)[O-] (centres undefined)	1	79*	-12	-2	2	2
O=C(COC(=O)c1cc(-c2cccnc2)nc2ccccc12)Nc1ccc(F)cc1F	-2	71*	nt	-1	-14	-4
C=CCN1[C@@H](Cc2ccccc2)COc2cc(F)ccc2S1(=O)=O	-3	nt	nt	6	nt	nt
COc1ccc(OC)c(/C=C2\S/C(=N/NC(=O)c3ccc4ccccc4c3)NC2=O)c1	-1	58*	nt	0	-13	20
Cc1nn(-c2ccccc2)nc1C(=O)Nc1cccc(C(=O)NC2CC2)c1	-3	61*	15	-1	-4	0
O=C1OCC2=C1C(c1ccc(F)cc1)c1cc3c(cc1N2)OCCO3 (centres undefined)	-3	-3	60*	-2	10	0
Cc1cccn2c(=O)c3cc(C#N)c(=NC(=O)c4ccncc4)n(CCCOC(C)C)c3nc12	8	7	11	1	0	1
